System: not listed separately
Test: Inhibition of Escherichia coli BL21(DE3) LpxC C63A mutant using UDP-3-O-(R-3-hydroxymyristoyl)-N-acetylglucosamine as substrate incubated for 30 mins by o-phthaldialdehyde-2-mercaptoethanol based fluorescence assay

| Structure (SMILES) | IC50 |
| --- | --- |
| O=C(NO)[C@@H](CO)O[C@@H](CO)c1ccc(C#Cc2ccccc2)cc1 | > 200 µM |
| O=C(NO)[C@@H]1O[C@H](c2ccc(C#CC#Cc3ccccc3)cc2)[C@@H](O)[C@H]1O | 5 µM |
| CO[C@H]1[C@@H](O)[C@@H](C(=O)NO)O[C@H]1c1ccc(C#Cc2ccc(CN3CCOCC3)cc2)cc1 | > 200 µM |
| CO[C@@H]1[C@H](O)[C@H](c2ccc(C#Cc3ccc(CN4CCOCC4)cc3)cc2)O[C@@H]1C(=O)NO | > 200 µM |
| O=C(NO)[C@@H]1O[C@@H](c2ccc(C#CC#Cc3ccccc3)cc2)[C@@H](O)[C@H]1O | 15 µM |
| O=C(NO)[C@H](CO)O[C@H](CO)c1ccc(C#Cc2ccccc2)cc1 | > 200 µM |
| O=C(NO)[C@@H]1O[C@@H](c2ccc(C#Cc3ccccc3)cc2)[C@@H](O)[C@H]1O | 24 µM |
| O=C(NO)[C@@H](CO)O[C@H](CO)c1ccc(C#Cc2ccc(CN3CCOCC3)cc2)cc1 | 8 µM |
| O=C(NO)[C@H]1O[C@@H](c2ccc(C#Cc3ccccc3)cc2)[C@@H](O)[C@H]1O | > 200 µM |
| CC1(C)O[C@@H]2[C@H](O1)[C@H](c1ccc(C#Cc3ccc(CN4CCOCC4)cc3)cc1)O[C@@H]2C(=O)NO | > 200 µM |
| O=C(NO)[C@H]1O[C@@H](c2ccc(C#CC#Cc3ccccc3)cc2)[C@@H](O)[C@H]1O | 32 µM |
| O=C(NO)[C@H]1O[C@H](c2ccc(C#Cc3ccc(CN4CCOCC4)cc3)cc2)[C@@H](O)[C@H]1O | 34 µM |

System: Escherichia coli
Test: Antibacterial activity against Escherichia coli BL21(DE3) cells assessed as diameter of zone of growth inhibition after overnight incubation at 37 degC by agar disc diffusion clearance assay
Type: functional
In short: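 Overnight LB broth cultures (37 °C, 200 rpm); 150 µL spread on LB agar. 6 mm filter discs loaded with 15 µL of 10 mM compound in DMSO. DMSO disc as negative control, CHIR-090 as positive control. Plates kept overnight at 37 °C, then diameter of the growth-inhibition zone measured.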

| Structure (SMILES) | diameter of the inhibition zone (DIZ) |
| --- | --- |
| O=C(NO)c1ccc(-c2ccc(C#Cc3ccccc3)cc2)o1 | <6 mm |
| O=C(NO)[C@@H](CO)O[C@@H](CO)c1ccc(C#Cc2ccccc2)cc1 | <6 mm |
| O=C(NO)[C@@H]1O[C@H](c2ccc(C#CC#Cc3ccccc3)cc2)[C@@H](O)[C@H]1O | 10.7 mm |
| CO[C@H]1[C@@H](O)[C@@H](C(=O)NO)O[C@H]1c1ccc(C#Cc2ccc(CN3CCOCC3)cc2)cc1 | <6 mm |
| CO[C@@H]1[C@H](O)[C@H](c2ccc(C#Cc3ccc(CN4CCOCC4)cc3)cc2)O[C@@H]1C(=O)NO | <6 mm |
| O=C(NO)[C@@H]1O[C@@H](c2ccc(C#CC#Cc3ccccc3)cc2)[C@@H](O)[C@H]1O | <6 mm |
| O=C(NO)[C@H](CO)O[C@H](CO)c1ccc(C#Cc2ccccc2)cc1 | <6 mm |
| O=C(NO)[C@@H]1O[C@@H](c2ccc(C#Cc3ccccc3)cc2)[C@@H](O)[C@H]1O | <6 mm |
| O=C(NO)[C@@H](CO)O[C@H](CO)c1ccc(C#Cc2ccc(CN3CCOCC3)cc2)cc1 | 16 mm |
| O=C(NO)[C@H]1O[C@@H](c2ccc(C#Cc3ccccc3)cc2)[C@@H](O)[C@H]1O | <6 mm |
| CC1(C)O[C@@H]2[C@H](O1)[C@H](c1ccc(C#Cc3ccc(CN4CCOCC4)cc3)cc1)O[C@@H]2C(=O)NO | <6 mm |
| O=C(NO)[C@H]1O[C@@H](c2ccc(C#CC#Cc3ccccc3)cc2)[C@@H](O)[C@H]1O | <6 mm |
| O=C(NO)[C@H]1O[C@H](c2ccc(C#Cc3ccc(CN4CCOCC4)cc3)cc2)[C@@H](O)[C@H]1O | 9.8 mm |

System: Escherichia coli
Test: Antibacterial activity against envA mutant Escherichia coli D22 cells assessed as diameter of zone of growth inhibition after overnight incubation at 37 degC by agar disc diffusion clearance assay
Type: functional
In short: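 E. coli D22 (defective strain) grown overnight in LB broth at 37 °C, 200 rpm; 150 µL of overnight suspension spread on LB agar. 6 mm filter paper discs loaded with 15 µL compound (10 mM in DMSO); DMSO disc as negative control, CHIR-090 as positive control. Plates incubated overnight at 37 °C; growth-inhibition zone diameter measured.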

| Structure (SMILES) | diameter of the inhibition zone (DIZ) |
| --- | --- |
| O=C(NO)c1ccc(-c2ccc(C#Cc3ccccc3)cc2)o1 | 8 mm |
| O=C(NO)[C@@H](CO)O[C@@H](CO)c1ccc(C#Cc2ccccc2)cc1 | 9.3 mm |
| O=C(NO)[C@@H]1O[C@H](c2ccc(C#CC#Cc3ccccc3)cc2)[C@@H](O)[C@H]1O | 14.5 mm |
| CO[C@H]1[C@@H](O)[C@@H](C(=O)NO)O[C@H]1c1ccc(C#Cc2ccc(CN3CCOCC3)cc2)cc1 | 20.5 mm |
| CO[C@@H]1[C@H](O)[C@H](c2ccc(C#Cc3ccc(CN4CCOCC4)cc3)cc2)O[C@@H]1C(=O)NO | 11.7 mm |
| O=C(NO)[C@@H]1O[C@@H](c2ccc(C#CC#Cc3ccccc3)cc2)[C@@H](O)[C@H]1O | 15.7 mm |
| O=C(NO)[C@H](CO)O[C@H](CO)c1ccc(C#Cc2ccccc2)cc1 | 16.2 mm |
| O=C(NO)[C@@H]1O[C@@H](c2ccc(C#Cc3ccccc3)cc2)[C@@H](O)[C@H]1O | 18 mm |
| O=C(NO)[C@@H](CO)O[C@H](CO)c1ccc(C#Cc2ccc(CN3CCOCC3)cc2)cc1 | 26.1 mm |
| O=C(NO)[C@H]1O[C@@H](c2ccc(C#Cc3ccccc3)cc2)[C@@H](O)[C@H]1O | 6.5 mm |
| CC1(C)O[C@@H]2[C@H](O1)[C@H](c1ccc(C#Cc3ccc(CN4CCOCC4)cc3)cc1)O[C@@H]2C(=O)NO | 14.7 mm |
| O=C(NO)[C@H]1O[C@@H](c2ccc(C#CC#Cc3ccccc3)cc2)[C@@H](O)[C@H]1O | 9 mm |
| O=C(NO)[C@H]1O[C@H](c2ccc(C#Cc3ccc(CN4CCOCC4)cc3)cc2)[C@@H](O)[C@H]1O | 20.2 mm |

System: not listed separately
Test: Inhibition of Escherichia coli BL21(DE3) LpxC C63A mutant using UDP-3-O-(R-3-hydroxymyristoyl)-N-acetylglucosamine as substrate incubated for 30 mins by Cheng-Prusoff equation analysis

| Structure (SMILES) | Ki |
| --- | --- |
| O=C(NO)[C@@H](CO)O[C@@H](CO)c1ccc(C#Cc2ccccc2)cc1 | > 27.6 µM |
| O=C(NO)[C@@H]1O[C@H](c2ccc(C#CC#Cc3ccccc3)cc2)[C@@H](O)[C@H]1O | 0.69 µM |
| CO[C@H]1[C@@H](O)[C@@H](C(=O)NO)O[C@H]1c1ccc(C#Cc2ccc(CN3CCOCC3)cc2)cc1 | > 27.6 µM |
| CO[C@@H]1[C@H](O)[C@H](c2ccc(C#Cc3ccc(CN4CCOCC4)cc3)cc2)O[C@@H]1C(=O)NO | > 27.6 µM |
| O=C(NO)[C@@H]1O[C@@H](c2ccc(C#CC#Cc3ccccc3)cc2)[C@@H](O)[C@H]1O | 2.1 µM |
| O=C(NO)[C@H](CO)O[C@H](CO)c1ccc(C#Cc2ccccc2)cc1 | > 27.6 µM |
| O=C(NO)[C@@H]1O[C@@H](c2ccc(C#Cc3ccccc3)cc2)[C@@H](O)[C@H]1O | 3.3 µM |
| O=C(NO)[C@@H](CO)O[C@H](CO)c1ccc(C#Cc2ccc(CN3CCOCC3)cc2)cc1 | 1.1 µM |
| O=C(NO)[C@H]1O[C@@H](c2ccc(C#Cc3ccccc3)cc2)[C@@H](O)[C@H]1O | > 27.6 µM |
| CC1(C)O[C@@H]2[C@H](O1)[C@H](c1ccc(C#Cc3ccc(CN4CCOCC4)cc3)cc1)O[C@@H]2C(=O)NO | > 27.6 µM |
| O=C(NO)[C@H]1O[C@@H](c2ccc(C#CC#Cc3ccccc3)cc2)[C@@H](O)[C@H]1O | 4.4 µM |
| O=C(NO)[C@H]1O[C@H](c2ccc(C#Cc3ccc(CN4CCOCC4)cc3)cc2)[C@@H](O)[C@H]1O | 4.7 µM |

Reference: ChEMBL document CHEMBL3769393, “Chiral pool synthesis and biological evaluation of C-furanosidic and acyclic LpxC inhibitors” (Eur J Med Chem, 2016)
